Rows were chosen to be rich in hits. Some 2% of all compounds tested hit in one or more screens of this group.
A1 inh – inhibitors of the anti-apoptotic protein A1, read as caspase activation; MEF A1-2A-BIM cells, Caspase-Glo 3/7 luminescence, 3 h; percent of clofoctol response, vehicle zero; caspase activation, % (no concentration beside the values); hit rate 0.066% among 330,000;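 active means over half of replicate activation scores above 10%, or exactly half above 10 with the replicate mean above 10; inconclusive means replicate mean below 10 yet half the replicates above 10; inactive means over half of replicates below 10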
UPR XBP1 act – adaptive UPR (XBP1) activation; AID 463104; hit rate 0.33% among 330,000; activation, % at 20 µM; CHO-XBP1 luciferase reporter, IRE1-XBP1 UPR activation, luminescence; percent of tunicamycin response, DMSO as zero;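 active means versus positive control, 20 µM dose yields 30% or more activation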;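 further: 100% = tunicamycin at 10 µg/mL and 0% = DMSO only wells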
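Material: CHO-XBP1 cells stably carrying IRE1-XBP1-driven luciferase reporter | Medium: F12 with 10% serum | Compound dosing: 20 µM single concentration, DMSO 1% | Incubation: Overnight seeding at 37 °C, 6 h compound treatment at 37 °C | Detection: Steady-Glo luminescence read | Read-out basis: % activation of reporter signal versus tunicamycin and DMSO controls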
MC4R ag barr – activates human MC4R beta-arrestin recruitment. P32245. U2OS MC4R beta-arrestin complementation, luminescence; percent of melanotan II response, DMSO zero. activation, % at 8.9 µM. hit rate 0.98% among 360,000. AID 540308;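 active means activation above a per-plate cutoff, the mean activation of sample wells on that plate plus 3 SD, cut at about 8% in these data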
Target sequence (P32245 whole entry, looked up): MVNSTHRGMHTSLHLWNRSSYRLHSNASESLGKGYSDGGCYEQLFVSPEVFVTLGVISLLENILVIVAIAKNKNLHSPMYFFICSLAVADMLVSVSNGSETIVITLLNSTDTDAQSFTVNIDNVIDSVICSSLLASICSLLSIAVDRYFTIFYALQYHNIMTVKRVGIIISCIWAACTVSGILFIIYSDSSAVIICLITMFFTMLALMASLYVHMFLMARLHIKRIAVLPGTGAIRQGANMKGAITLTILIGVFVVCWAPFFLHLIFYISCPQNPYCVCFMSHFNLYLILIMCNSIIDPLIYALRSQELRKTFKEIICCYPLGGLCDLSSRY
CHOP UPR activ – apoptotic UPR (CHOP) activation; CHO-CHOP luciferase reporter, luminescence; percent of tunicamycin response over DMSO baseline; hit rate 0.34% among 330,000; activation, % at 10 µM;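 active means at 10 µM dose, activation of 40% or more, normalized to positive control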;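 further: 100% = tunicamycin at 10 µg/mL and 0% = DMSO alone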
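System: CHO CHOP reporter cells. Amount: 500 cells per well. Buffer or medium: F12 medium, 10% FBS. Compound dosing: one dose, 10 µM in 0.5% DMSO. Incubation: 6 h compound exposure at 37 °C after overnight seeding. Technique: Steady-Glo luciferase luminescence. Benchmarks: tunicamycin and DMSO controls.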
MC4R antag cAMP – blocks human MC4R cAMP signaling | P32245 | MC4R-expressing cells, MTII-stimulated cAMP, LANCE TR-FRET | inhibition, % at 6.5 µM | hit rate 0.48% among 360,000 | AID 540295;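 active means inhibition above its plate's cutoff, the mean of tested wells on that plate plus 3 SD, cut at about 29% in these data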;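 further: 0% = Melanotan II alone and 100% = Melanotan II plus saturating MCL0020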
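Assay system: U2OS cells stably expressing human melanocortin 4 receptor (MC4R) / Dosing: 6.5 µM / Timing: compound 30 min, challenge 1 h, detection 1 h / Measured by: Eu-cAMP/anti-cAMP TR-FRET, emission 671 nm / Replicates: singlicate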
U2OS cAMP counter – U2OS forskolin cAMP inhibition counter-screen; shares compounds with MC4R antag cAMP; parental U2OS, LANCE TR-FRET; inhibition, % at 6.5 µM; hit rate 26% among 1,600; AID 602193;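 active means mean inhibition over triplicates above the low-control well mean plus 3 SD, set per campaign, cut at about 13% in these data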;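 further: signal is single emission at 671 nm which falls as cellular cAMP rises; 0% = forskolin-stimulated wells and 100% = buffer without forskolin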
MC4R cAMP antag – human MC4R cAMP antagonism confirmation; hit rate 27% among 1,600; inhibition, % at 6.5 µM; MC4R-expressing cells, MTII-stimulated cAMP, TR-FRET; AID 602195; shares compounds with MC4R antag cAMP; in the data active means inhibition above about 29%;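 further: 0% = agonist stimulated wells alone and 100% = agonist stimulated wells plus saturating reference antagonist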
An asterisk follows results filed as active; ? = inconclusive; . = not tested or not shown.

SMILES	A1 inh	UPR XBP1 act	MC4R ag barr	CHOP UPR activ	MC4R antag cAMP	U2OS cAMP counter	MC4R cAMP antag
C/C(=N\OCc1ccc(C#N)cc1)c1ccccc1	-7.2	-0.1	0.0	4.6	8.0	.	.
COCc1c(C(=O)OCC(=O)NCCc2ccc(S(N)(=O)=O)cc2)oc2ccccc12	0.1	-2.6	-1.7	-2.8	4.7	.	.
COc1ccc(/C=C(\C#N)C(=O)Nc2cccc3ncccc23)cc1OC	0.3	-0.8	-0.7	-1.9	30.7*	-2.5	3.2
CC1CCCC(NC(=O)CSc2ccc(F)cc2)C1C (centres undefined)	-0.6	-0.5	1.1	0.7	32.2*	4.0	6.1
COc1ccc(C(=O)/C(=C\c2ccco2)N2C=CC=CC2=C(C#N)C#N)cc1	2.0	-5.5	-2.4	-10.1	32.8*	12.2	35.5*
COC(=O)C=C1CCC2C3CCC4=CC(=O)C(Br)CC4(C)C3C(=O)CC12C (centres undefined)	.	.	-1.0	.	30.8*	2.5	21.9
CC1(C)CC(=O)C(C(C2=C(O)CC(C)(C)CC2=O)c2ccc(Br)s2)C(=O)C1 (centres undefined)	-0.1	-0.5	0.9	1.5	39.0*	11.7	12.2
Oc1ccc(-c2csc(-c3cccnc3)n2)c(O)c1	-0.4	1.0	-2.4	3.8	-38.7	.	.
CC(=O)Nc1nc(-c2ccc3ccccc3c2)cs1	-4.5	1.4	0.7	3.4	-9.8	.	.
O=C(O)C1C2CCC(C2)C1C(=O)Nc1cccc([N+](=O)[O-])c1 (centres undefined)	0.2	.	-2.2	.	29.0*	-7.5	-19.9
COc1ccc(S(=O)(=O)NC(=O)C2(C)CCN2C(=O)Cc2ccccc2Cl)cc1 (centres undefined)	.	.	1.1	.	3.3	.	.
C=CCN(C(=O)CNS(=O)(=O)c1ccccc1)C(C(=O)NCCOC)c1cccnc1 (centres undefined)	1.6	-2.5	0.5	-0.8	29.3*	-0.7	-5.6
c1ccc(COc2ccc(-c3cc4nc(NCCN5CCOCC5)ccn4n3)cc2)cc1	.	.	2.0	.	33.4*	3.2	20.0
CCOC(=O)c1c(NC(=O)C(C)OC(=O)C2=COCCO2)sc2c1CCCC2 (centres undefined)	.	-2.2	0.2	-1.9	36.2*	-0.5	18.9
CCC(C)Nc1nc(Cl)nc(N(C#N)CN2C(=O)c3ccccc3S2(=O)=O)n1 (centres undefined)	0.7	2.9	-1.2	19.2	47.6*	22.8*	39.8*
Cc1ccccc1N1CCN(C2CCCN(C(=O)CN3CCCC3=O)C2)CC1 (centres undefined)	0.3	-1.6	0.3	-1.1	30.6*	-2.2	-4.1
COc1ccc(CC(=O)N(CCC2=CCCCC2)c2c(N)n(Cc3ccccc3)c(=O)[nH]c2=O)cc1	.	.	0.5	.	6.5	.	.
Brc1ccc(-c2nn3c(-c4ccco4)nnc3s2)o1	-0.1	2.0	-3.4	-2.6	44.5*	26.0*	38.6*
O=C(NC(=S)Nc1cccc([N+](=O)[O-])c1)c1ccccc1	-1.3	-0.1	-0.1	8.2	32.7*	1.5	-8.7
OCCN1CCN(c2cc(C(F)(F)F)nc3c(F)cccc23)CC1	-0.8	4.1	-2.5	0.3	29.6*	-2.3	5.0
CCc1nc(SCC(=O)Nc2nc3c(s2)CCCC3)c2ccccc2n1	-1.1	2.6	1.8	-1.6	32.6*	17.2*	46.6*
O=C(Nc1cccnc1)c1ccc(COc2cc(Cl)ccc2Cl)o1	-0.5	8.6	-0.2	-1.6	2.1	.	.
c1ccc2c(c1)[nH]c1c(N3CCC4(CC3)OCCO4)ncnc12	0.2	3.3	-1.6	6.4	4.5	.	.
CC(Sc1nc(-c2ccccc2)c(-c2ccccc2)[nH]1)C(=O)NCC1CCCO1 (centres undefined)	.	.	0.6	.	6.8	.	.
O=C(NNc1c2ccccc2nc2ccccc12)c1ccc(Cl)cc1	0.2	0.1	-0.9	4.5	33.0*	-1.9	-23.8
SMILES	A1 inh	UPR XBP1 act	MC4R ag barr	CHOP UPR activ	MC4R antag cAMP	U2OS cAMP counter	MC4R cAMP antag
CC1(C(=O)NCc2ccco2)Cc2c(-c3cccc(C(N)=O)c3)ccnc2O1 (centres undefined)	.	.	-0.5	.	-14.5	.	.
COc1ccccc1N(C)S(=O)(=O)c1ccc(C(=O)OCC(=O)c2c[nH]c3ccccc23)cc1	-0.3	1.2	3.6	-0.4	39.2*	4.5	5.2
Cc1nn(-c2ccccc2)c(Cl)c1CN(C(=O)CCl)c1ccc(Cl)cc1	6.2*	.	11.4*	.	39.7*	-37.0	47.0*
COc1ccc(S(=O)(=O)N2CCC3CC2c2cc(N4CCOCC4)ccc23)cc1 (centres undefined)	.	.	-1.2	.	10.1	.	.
Cc1cn([C@H]2C[C@H](O)[C@@H](CNCc3ccc(-c4cc(Cl)ccc4C(F)(F)F)o3)O2)c(=O)[nH]c1=O	.	.	-0.3	.	0.0	.	.
COc1ccc(NC(=O)CN2C(=O)C(C)SC(C)C2=O)cc1 (centres undefined)	0.2	1.1	-3.3	1.8	31.3*	2.6	0.9
CC(C)(C)OC(=O)N1CCC(NC(=O)c2nc[nH]c2C(=O)NCC(=O)OCc2ccccc2)CC1	0.4	-1.4	-0.7	1.6	34.4*	9.0	8.4
CCC(=O)N1CCc2cc(Br)c(S(=O)(=O)CCC(=O)NCCc3ccccc3)cc21	.	.	0.5	.	9.1	.	.
O=C1COc2ccc(C(=O)COC(=O)c3ncc(Cl)c(Cl)c3Cl)cc2N1	-0.4	-2.9	4.7	-1.2	29.4*	1.9	1.2
O=C(OCc1cn([C@H]2C[C@H](c3ccc(Cl)cc3)N(CC3CCCCC3)C[C@@H]2O)nn1)c1ccccc1	.	.	3.3	.	1.1	.	.
CC1(C)CC(=O)C=C(c2n[nH]nc2C2CCCCC2)C1	.	.	0.9	.	6.6	.	.
COc1cccc(CNS(=O)(=O)/C=C/c2ccc(OC)c(OC)c2)c1	1.2	-5.7	-2.9	-1.2	34.5*	0.0	5.7
COc1ccc(NC(=O)/C(Cl)=C(/Cl)S(=O)(=O)Cc2ccc(C)cc2)cn1	.	.	-3.6	.	40.4*	37.7*	37.0*
O=C(COc1ccc([N+](=O)[O-])cc1)Nc1ccc2c(c1)OCO2	-0.8	-0.8	1.7	-0.2	32.2*	-0.3	2.1
CC1OC2CC(=O)OC2C2=C1C(=O)c1c(O)cccc1C2=O (centres undefined)	.	.	-3.2	.	-12.1	.	.
CC(C)(C)C(=O)COC(=O)CNC(=O)c1ccc(Oc2ccccc2)cc1	-0.3	-0.3	-1.1	-1.4	28.6*	12.8	21.0
CCOC(=O)N/N=C/c1cn(Cc2ccc(F)cc2)c2ccccc12	0.5	-2.6	4.3	1.5	0.9	.	.
c1ccc2c(c1)oc1c(-c3cccc4nccn34)cccc12	.	.	0.7	.	0.7	.	.
CCN(CC)CC(C)(C)C(=O)/C=C/c1ccc(/C=C/C(=O)C(C)(C)CN(CC)CC)cc1	.	.	-0.7	.	-9.6	.	.

Compound activity (PubChem BioAssay)
